A short description of experiment [1]: Inhibition of soybean 15-LOX assessed as peroxide level by DMAB-MBTH method. Also on record: species or system Glycine max. In short, it runs like this: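 Soybean lipoxygenase (SLO, 40,000 units/mL, 25 µL) and compound in ethanol preincubated 5 min at room temperature in 50 mM phosphate buffer pH 7.0; ethanol-only control. Reaction started with linoleic acid substrate in ethanol/100 mM KOH. After 7 min, 50 mM DMAB in 100 mM phosphate pH 7.0 was added, then MBTH/hemoglobin in phosphate pH 5.0, as colorimetric peroxide read-out.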

Experiment [2] concerns Radical scavenging activity. The experiment in a line: Antioxidant activity of compound assessed as DPPH radical scavenging activity by colorimetric method. It counts as functional. The essentials: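 DPPH colorimetric scavenging assay: DPPH solution mixed with an equal volume of compound dissolved in ethanol, several dilutions tested, ethanol as control. After 30 min at room temperature, absorbance read at 517 nm. IC50 obtained by regression analysis of the mean values.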
A general note: DPPH is a stable violet radical that fades when it is reduced.

Structures are written as SMILES. Some results are limits rather than exact numbers.

The term IC50 denotes the midpoint of a concentration-inhibition curve.

Take `COc1ccc(-c2[nH]c(=S)[nH]c2-c2ccccc2)cc1`: the IC50 amounted to 13.7 µM in experiment [1] and 87.4 µM in experiment [2].

For `S=c1[nH]c(-c2ccccc2)c(-c2ccc(Cl)cc2)[nH]1`, the IC50 was determined as 24.9 µM in experiment [1] and 30.3 µM in experiment [2].

As for `CSc1ccc(-c2[nH]c(=S)[nH]c2-c2ccccc2)cc1`, the IC50 came out at 5.7 µM in experiment [1] and 90 µM in experiment [2].

For `CN(C)c1ccc(-c2[nH]c(=S)[nH]c2-c2ccc(Cl)cc2)cc1`, the IC50 in experiment [1] came out at 22.3 µM; in experiment [2] it was 15.9 µM.

Turning to `COc1ccc(-c2[nH]c(=S)[nH]c2-c2ccc(N(C)C)cc2)cc1`, the IC50 was found to be 9.4 µM in experiment [1] and 15.2 µM in experiment [2].

In the case of `COc1ccc(-c2[nH]c(=S)[nH]c2-c2ccc(F)cc2)cc1`, the figures for the IC50 in experiment [1] and in experiment [2] were 11 µM and 57.2 µM, respectively.

As to `COc1ccc(-c2[nH]c(=S)[nH]c2-c2ccc(Cl)cc2)cc1`, the IC50 in experiment [1] worked out at 4.7 µM; in experiment [2], 14 µM.

For the compound `CSc1ccc(-c2[nH]c(=S)[nH]c2-c2ccc(F)cc2)cc1`, the results for the IC50 in experiment [1] and in experiment [2] were 136 µM and 49 µM, respectively.

In the case of `CSc1ccc(-c2[nH]c(=S)[nH]c2-c2ccc(Cl)cc2)cc1`, the IC50 in experiment [1] came out at 19.7 µM; in experiment [2] it was 21.2 µM.

Turning to `COc1ccc(-c2nc(SC)[nH]c2-c2ccc(Cl)cc2)cc1`, the IC50 in experiment [1] and in experiment [2] was greater than 250 µM each time.

For the compound `S=c1[nH]c(-c2ccccc2)c(-c2ccccc2)[nH]1`, the half-maximal inhibitory concentration (IC50) in experiment [1] is 15.2 µM; in experiment [2], 49.2 µM.

As to `Fc1ccc(-c2[nH]c(=S)[nH]c2-c2ccc(F)cc2)cc1`, the IC50 in experiment [1] was determined as 23.4 µM; in experiment [2], 143 µM.

Turning to `S=c1[nH]c(-c2ccc(Cl)cc2)c(-c2ccc(Cl)cc2)[nH]1`, the IC50 in experiment [1] was determined as 62 µM; in experiment [2], 107 µM.

On to `COc1ccc(-c2nc(S)[nH]c2-c2ccc(OC)cc2)cc1`, for which the IC50 is 14.7 µM in experiment [1] and 15.5 µM in experiment [2].

For `Cc1nc(N2CCN(C)CC2)nc2c1Nc1ccccc1S2`, the 50% inhibitory concentration (IC50) in experiment [1] stood at 34.2 µM.

In the case of `CC(Cc1ccc(O)c(O)c1)C(C)Cc1ccc(O)c(O)c1` (stereo not given) [NORDIHYDROGUAIARETIC ACID], the IC50 in experiment [2] stood at 6.2 µM.

The values above are taken from ChEMBL document CHEMBL2202995, “Synthesis and SAR study of 4,5-diaryl-1H-imidazole-2(3H)-thione derivatives, as potent 15-lipoxygenase inhibitors” (Bioorg Med Chem, 2012).
